Calls of active or inactive are those of the source. The calls are words filed in the database; no cut-off is given here.
Columns and labels:
[1] = Selectivity ratio, ratio of IC50 for human PDE3A to EC50 for cytotoxicity against human HeLa cells
SK-MEL3 = assay: Cytotoxicity against human SK-MEL3 cells assessed as cell growth inhibition upto 10 uM measured after 48 hrs by […] reagent based assay; assay type: functional; settings: SK-MEL3, 48 h
A549 = assay: Cytotoxicity against human A549 cells assessed as cell growth inhibition upto 10 uM measured after 3 days by […] reagent based assay; settings: time 72.0 hrs
[2] = molecular target: cGMP-inhibited 3',5'-cyclic phosphodiesterase 3A (Homo sapiens, UniProt Q14432); assay: Inhibition of human N-terminal His-GST-tagged recombinant PDE3A (669-end residues) using fluorescent labelled cAMP as substrate
Chain of cGMP-inhibited 3',5'-cyclic phosphodiesterase 3A (Q14432 whole entry): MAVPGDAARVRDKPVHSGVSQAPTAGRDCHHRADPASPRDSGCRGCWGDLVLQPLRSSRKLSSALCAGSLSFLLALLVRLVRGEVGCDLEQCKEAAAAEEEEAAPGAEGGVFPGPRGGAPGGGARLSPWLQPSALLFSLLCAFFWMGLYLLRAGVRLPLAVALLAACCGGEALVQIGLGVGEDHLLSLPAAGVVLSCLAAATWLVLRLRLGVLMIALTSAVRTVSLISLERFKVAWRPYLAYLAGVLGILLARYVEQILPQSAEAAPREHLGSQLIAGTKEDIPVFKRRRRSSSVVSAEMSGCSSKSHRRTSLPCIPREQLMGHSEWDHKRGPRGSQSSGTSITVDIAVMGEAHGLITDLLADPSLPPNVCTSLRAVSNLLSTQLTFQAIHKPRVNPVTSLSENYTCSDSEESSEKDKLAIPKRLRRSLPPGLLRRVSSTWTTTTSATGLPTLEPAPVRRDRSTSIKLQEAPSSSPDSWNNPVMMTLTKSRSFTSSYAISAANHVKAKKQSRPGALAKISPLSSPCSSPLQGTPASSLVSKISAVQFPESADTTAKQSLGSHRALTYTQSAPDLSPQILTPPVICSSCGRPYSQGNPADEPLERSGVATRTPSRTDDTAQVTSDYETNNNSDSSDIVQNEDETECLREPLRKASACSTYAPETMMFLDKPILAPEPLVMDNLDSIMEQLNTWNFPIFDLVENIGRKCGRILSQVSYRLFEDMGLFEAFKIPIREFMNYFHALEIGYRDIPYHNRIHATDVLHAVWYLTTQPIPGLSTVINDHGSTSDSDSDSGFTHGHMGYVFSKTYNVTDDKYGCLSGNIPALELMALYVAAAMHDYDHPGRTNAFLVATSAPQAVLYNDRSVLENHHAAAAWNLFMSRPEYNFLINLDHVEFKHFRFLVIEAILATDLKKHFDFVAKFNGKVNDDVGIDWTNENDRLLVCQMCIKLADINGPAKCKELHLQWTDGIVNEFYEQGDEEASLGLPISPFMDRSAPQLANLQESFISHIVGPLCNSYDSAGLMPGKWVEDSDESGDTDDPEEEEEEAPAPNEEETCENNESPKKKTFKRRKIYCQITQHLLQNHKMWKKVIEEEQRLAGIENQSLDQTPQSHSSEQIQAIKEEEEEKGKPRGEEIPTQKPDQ

[3] = molecular target: cGMP-inhibited 3',5'-cyclic phosphodiesterase 3B (Homo sapiens, UniProt Q13370); assay: Inhibition of human recombinant PDE3B
Chain of cGMP-inhibited 3',5'-cyclic phosphodiesterase 3B (Q13370 whole entry): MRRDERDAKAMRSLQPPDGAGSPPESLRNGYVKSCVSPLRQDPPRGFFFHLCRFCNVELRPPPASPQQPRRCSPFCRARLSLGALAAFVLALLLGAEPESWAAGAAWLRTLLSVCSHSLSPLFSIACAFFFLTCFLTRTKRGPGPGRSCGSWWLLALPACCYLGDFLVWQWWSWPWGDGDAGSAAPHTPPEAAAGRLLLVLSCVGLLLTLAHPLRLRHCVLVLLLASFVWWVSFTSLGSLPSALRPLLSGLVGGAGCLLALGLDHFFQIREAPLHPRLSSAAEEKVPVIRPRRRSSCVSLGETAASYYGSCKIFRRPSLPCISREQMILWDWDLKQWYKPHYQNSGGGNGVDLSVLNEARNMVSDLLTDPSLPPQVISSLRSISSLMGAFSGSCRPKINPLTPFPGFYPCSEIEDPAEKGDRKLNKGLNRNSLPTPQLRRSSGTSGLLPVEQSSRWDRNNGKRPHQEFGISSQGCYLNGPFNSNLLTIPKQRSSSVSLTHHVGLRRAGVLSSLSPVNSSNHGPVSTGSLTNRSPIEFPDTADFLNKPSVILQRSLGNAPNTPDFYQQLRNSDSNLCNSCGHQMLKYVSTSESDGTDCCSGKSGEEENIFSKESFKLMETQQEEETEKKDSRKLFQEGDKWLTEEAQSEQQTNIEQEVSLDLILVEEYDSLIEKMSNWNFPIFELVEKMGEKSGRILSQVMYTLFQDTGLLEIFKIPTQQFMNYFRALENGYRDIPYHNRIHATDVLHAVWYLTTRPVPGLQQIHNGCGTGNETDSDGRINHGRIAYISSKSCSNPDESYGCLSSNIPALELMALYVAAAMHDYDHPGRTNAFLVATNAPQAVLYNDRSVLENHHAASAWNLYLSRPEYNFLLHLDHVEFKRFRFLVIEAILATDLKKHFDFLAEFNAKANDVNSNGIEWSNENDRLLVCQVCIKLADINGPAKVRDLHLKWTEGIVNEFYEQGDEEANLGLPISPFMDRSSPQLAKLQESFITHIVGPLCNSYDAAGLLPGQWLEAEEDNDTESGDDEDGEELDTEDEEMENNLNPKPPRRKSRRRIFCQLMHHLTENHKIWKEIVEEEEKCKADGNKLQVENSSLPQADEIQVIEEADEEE

HeLa = assay: Cytotoxicity against human HeLa cells assessed as cell growth inhibition measured after 48 hrs by […] reagent based assay; assay type: functional
[4] = Selectivity ratio, ratio of IC50 for human PDE3B to EC50 for cytotoxicity against human HeLa cells
[5] = Plasma protein binding in human incubated for 5 hrs by UPLC-MS method; assay type: ADME, cell-free; settings: read-out: PPB (converted)
Procedure, shortened: (§1)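 Plasma protein binding, human and mouse, reported as % bound, average of three values.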

[6] = Plasma protein binding in mouse incubated for 5 hrs by UPLC-MS method; assay type: ADME, cell-free; settings: read-out: PPB (converted); procedure, shortened: as §1
[7] = Stability in mouse plasma assessed as parent compound remaining after 5 hrs; assay type: ADME, cell-free; settings: read-out: Stability
Procedure, shortened: (§2)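 Human or mouse plasma incubation. Percent parent remaining at 5 h, average of three values.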

[8] = Stability in human plasma assessed as parent compound remaining after 5 hrs; assay type: ADME, cell-free; settings: read-out: Stability; procedure, shortened: as §2
IMR-90 = assay: Cytotoxicity against human IMR-90 cells assessed as cell growth inhibition upto 10 uM measured after 48 hrs by […] reagent based assay; assay type: functional
Procedure, shortened: (§3)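 Counterscreen viability assay in HCT116 colorectal cancer cells and IMR90 normal lung fibroblasts, run alongside DNMDP-sensitive lines.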

[9] = Microsomal stability in human liver microsomes assessed as parent compound remaining measured after 1 hr in presence of NADPH by UHPLC-MS analysis; assay type: ADME, Microsome; settings: read-out: Stability
Procedure, shortened: (§4)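 Test compound incubated with human or mouse liver microsomes. Percent remaining at 1 h reported as the average of three values.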

HCT-116 = assay: Cytotoxicity against human HCT-116 cells assessed as cell growth inhibition upto 10 uM measured after 48 hrs by […] reagent based assay; assay type: functional; procedure, shortened: as §3
[10] = molecular target: Ribonuclease SLFN12 (Homo sapiens) (UniProt Q8IYM2); assay: Stabilization of PDE3A/V5-epitope tagged SLFN12 interaction in human HeLa cells at 10 uM incubated for 8 hrs by immunoblotting analysis; assay type: cell-based
Chain of Ribonuclease SLFN12 (Homo sapiens) (Q8IYM2 whole entry): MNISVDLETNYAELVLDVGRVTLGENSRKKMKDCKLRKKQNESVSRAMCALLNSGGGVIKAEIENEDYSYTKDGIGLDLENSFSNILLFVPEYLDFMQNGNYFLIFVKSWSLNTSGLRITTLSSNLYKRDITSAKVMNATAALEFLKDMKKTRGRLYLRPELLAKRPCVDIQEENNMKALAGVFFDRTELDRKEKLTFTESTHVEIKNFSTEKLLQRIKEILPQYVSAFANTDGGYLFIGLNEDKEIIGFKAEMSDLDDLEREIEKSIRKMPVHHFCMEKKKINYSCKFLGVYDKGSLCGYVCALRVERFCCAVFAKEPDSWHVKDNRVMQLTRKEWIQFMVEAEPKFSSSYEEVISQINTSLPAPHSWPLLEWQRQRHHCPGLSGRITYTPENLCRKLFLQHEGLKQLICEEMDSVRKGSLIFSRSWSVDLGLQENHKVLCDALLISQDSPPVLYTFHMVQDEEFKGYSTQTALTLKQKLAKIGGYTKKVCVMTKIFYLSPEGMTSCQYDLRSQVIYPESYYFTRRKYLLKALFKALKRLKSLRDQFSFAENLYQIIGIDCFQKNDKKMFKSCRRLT
Procedure, shortened: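 HeLa cells transfected with a plasmid expressing V5-tagged SLFN12, then exposed to 10 µM compound for 8 h. Lysates immunoprecipitated with anti-PDE3A antibody for endogenous PDE3A. Co-precipitated SLFN12-V5 detected by immunoblot with anti-V5 antibody.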

[11] = Microsomal stability in mouse liver microsomes assessed as parent compound remaining at 1 uM measured after 1 hr in presence of NADPH by UHPLC-MS analysis; assay type: ADME, Microsome; settings: read-out: Stability; procedure, shortened: as §4

Compound: C[C@@H]1CC(=O)NN=C1c1ccc(N2CCN(C)CC2)cc1
- Ratio IC50/EC50 [1]: 2.4
- EC50 (SK-MEL3): 684 nM
- Activity (A549): inactive
- IC50 [2]: 2000 nM
- IC50 [3]: 3500 nM
- EC50 (HeLa): 310 nM
- Ratio IC50/EC50 [4]: 2.4

Compound: CCN(CC)c1ccc(C2=NNC(=O)CC2C)cc1[N+](=O)[O-] (centres undefined)
- fraction unbound at 5 h [5]: 0.13
- fraction unbound at 5 h [6]: 0.08
- remaining at 5 h [7]: 87%
- EC50 (SK-MEL3): 12 nM
- Activity (A549): inactive
- IC50 [2]: 25 nM
- IC50 [3]: 100 nM
- remaining at 5 h [8]: 85%
- Activity (IMR-90): inactive
- remaining at 1 h [9]: 95%
- Activity (HCT-116): inactive
- Activity [10]: Active
- remaining at 1 h, 1 µM [11]: 23%

Compound: Cc1nc2cc(C3=NNC(=O)C[C@H]3C)ccc2[nH]1
- Activity (A549): inactive
- EC50 (HeLa): > 1000 nM

Compound: CC(=O)Nc1ccc(C2=NNC(=O)C[C@H]2C)cc1N
- Activity (A549): inactive
- EC50 (HeLa): > 1000 nM

Compound: CCN(CC)c1ccc(C2=NNC(=O)C2(C)C)cc1
- Activity (A549): inactive
- EC50 (HeLa): > 1000 nM

Compound: CC(=O)Nc1ccc(C2=NNC(=O)C[C@H]2C)cc1[N+](=O)[O-]
- EC50 (SK-MEL3): 4.2 nM
- Activity (A549): inactive
- Activity (IMR-90): inactive
- EC50 (HeLa): 4.9 nM
- Activity (HCT-116): inactive

Compound: C[C@@H]1CC(=O)NN=C1c1ccc(N)cc1
- Activity (A549): inactive
- EC50 (HeLa): > 1000 nM

Compound: C[C@@H]1CC(=O)NN=C1c1ccc(N2CCOCC2)cc1
- Activity (A549): inactive
- EC50 (HeLa): 13 nM

Compound: CC1(C)C(=O)NN=C1c1ccc(N)cc1
- Activity (A549): inactive
- EC50 (HeLa): > 1000 nM

Compound: CCN(CC)c1ccc(C2=NNC(=O)CC2C)cc1 (racemic)
- fraction unbound at 5 h [5]: 0.1
- fraction unbound at 5 h [6]: 0.1
- remaining at 5 h [7]: 96%
- Activity (A549): inactive
- remaining at 5 h [8]: 104%
- remaining at 1 h [9]: 89%
- EC50 (HeLa): 8.8 nM
- remaining at 1 h, 1 µM [11]: 26%

Compound: C[C@@H]1CC(=O)NN=C1c1ccc(F)c(F)c1
- Activity (A549): inactive
- Activity (IMR-90): inactive
- EC50 (HeLa): 22 nM
- Activity (HCT-116): inactive

Compound: CC1(C)C(=O)NN=C1c1ccc(N2CCOCC2)cc1
- Activity (A549): inactive
- EC50 (HeLa): > 1000 nM

Compound: C/C=C/c1ccc(C2=NNC(=O)C[C@H]2C)cc1
- Activity (A549): inactive
- EC50 (HeLa): 8.8 nM

Compound: CC1CC(=O)NN=C1c1ccc(N2CCOCC2)cc1 (racemic)
- fraction unbound at 5 h [5]: 0.53
- Ratio IC50/EC50 [1]: 2.4
- fraction unbound at 5 h [6]: 0.58
- remaining at 5 h [7]: 105%
- EC50 (SK-MEL3): 11 nM
- Activity (A549): inactive
- IC50 [2]: 120 nM
- IC50 [3]: 260 nM
- remaining at 5 h [8]: 87%
- Activity (IMR-90): inactive
- remaining at 1 h [9]: 94%
- EC50 (HeLa): 36 nM
- Ratio IC50/EC50 [4]: 2.4
- Activity (HCT-116): inactive
- remaining at 1 h, 1 µM [11]: 99%

Compound: CCN(CC)c1ccc(C2=NNC(=O)C[C@H]2C)cc1[N+](=O)[O-]
- Activity (A549): inactive
- EC50 (HeLa): 3.8 nM

Compound: CCN(CC)c1ccc(C2=NNC(=O)C[C@H]2C)cc1
- Activity (A549): inactive
- EC50 (HeLa): 3.3 nM

Compound: C#Cc1cc(C2=NNC(=O)C[C@H]2C)ccc1NC(C)=O
- Activity (A549): inactive
- EC50 (HeLa): 65 nM

Compound: C[C@@H]1CC(=O)NN=C1c1ccc(C2CCCCC2)cc1
- Activity (A549): inactive
- Activity (IMR-90): inactive
- EC50 (HeLa): 7.7 nM
- Activity (HCT-116): inactive

Compound: CC(=O)Nc1ccc(C2=NNC(=O)C[C@H]2C)cc1Cl
- Ratio IC50/EC50 [1]: 0.38
- EC50 (SK-MEL3): 31 nM
- Activity (A549): inactive
- IC50 [2]: 8 nM
- IC50 [3]: 10 nM
- EC50 (HeLa): 24 nM
- Ratio IC50/EC50 [4]: 0.38

Compound: C[C@H]1CC(=O)NN=C1c1ccc(F)c(F)c1
- Activity (A549): inactive
- EC50 (HeLa): > 1000 nM

Compound: C[C@@H]1CC(=O)NN=C1c1ccc(N2CCOCC2)c(Cl)c1
- Activity (A549): inactive
- EC50 (HeLa): 4.5 nM

Compound: C[C@@H]1CC(=O)NN=C1c1ccc(C2=CCCCC2)cc1
- Activity (A549): inactive
- EC50 (HeLa): 2.2 nM

Compound: CC1CC(=O)NN=C1c1ccc(F)c(F)c1 (racemic)
- fraction unbound at 5 h [5]: 0.44
- fraction unbound at 5 h [6]: 0.48
- remaining at 5 h [7]: 96%
- Activity (A549): inactive
- remaining at 5 h [8]: 93%
- remaining at 1 h [9]: 108%
- EC50 (HeLa): 64 nM
- remaining at 1 h, 1 µM [11]: 82%

Compound: C[C@@H]1CC(=O)NN=C1c1ccc(I)cc1
- Activity (A549): inactive
- EC50 (HeLa): 7.1 nM

Compound: CCNc1ccc(C2=NNC(=O)C[C@H]2C)cc1
- Activity (A549): inactive
- EC50 (HeLa): 71 nM

Compound: C[C@@H]1CC(=O)NN=C1c1ccc(Cl)c(Cl)c1
- Ratio IC50/EC50 [1]: 2.4
- EC50 (SK-MEL3): 5.6 nM
- Activity (A549): inactive
- IC50 [2]: 8 nM
- IC50 [3]: 14 nM
- EC50 (HeLa): 4.5 nM
- Ratio IC50/EC50 [4]: 2.4

Compound: C[C@@H]1CC(=O)NN=C1c1ccc(-c2cncnc2)cc1
- fraction unbound at 5 h [5]: 0.44
- fraction unbound at 5 h [6]: 0.46
- remaining at 5 h [7]: 108%
- Activity (A549): inactive
- remaining at 5 h [8]: 104%
- Activity (IMR-90): inactive
- remaining at 1 h [9]: 83%
- EC50 (HeLa): 13 nM
- Activity (HCT-116): inactive
- remaining at 1 h, 1 µM [11]: 105%

Compound: CCNc1ccc(C2=NNC(=O)C[C@H]2C)cc1[N+](=O)[O-]
- Activity (A549): inactive
- EC50 (HeLa): 1.1 nM

Compound: CC(=O)Nc1ccc(C2=NNC(=O)C[C@H]2C)cc1
- Activity (A549): inactive
- IC50 [2]: 24 nM
- IC50 [3]: 16 nM
- EC50 (HeLa): > 1000 nM

Compound: CC1(C)C(=O)NN=C1c1ccc(Cl)cc1
- Activity (A549): inactive
- EC50 (HeLa): > 1000 nM

Compound: CCN(CC)c1ccc(C2=NNC(=O)CC2C)cc1N (centres undefined)
- Activity (A549): inactive
- EC50 (HeLa): 240 nM

Compound: CCN(CC)c1ccc(C2=NNC(=O)CC2C)cc1NC(C)=O (centres undefined)
- Activity (A549): inactive
- EC50 (HeLa): > 1000 nM

Compound: CC1CC(=O)NN=C1c1ccc(N2CCOCC2)c(F)c1 (racemic)
- fraction unbound at 5 h [5]: 0.43
- fraction unbound at 5 h [6]: 0.45
- remaining at 5 h [7]: 101%
- Activity (A549): inactive
- remaining at 5 h [8]: 80%
- remaining at 1 h [9]: 109%
- EC50 (HeLa): 2.8 nM
- remaining at 1 h, 1 µM [11]: 102%

Compound: C[C@@H]1CC(=O)NN=C1c1ccc(F)cc1
- Activity (A549): inactive
- EC50 (HeLa): 410 nM

Compound: CC(=O)Nc1ccc(C2=NNC(=O)C[C@H]2C)cc1Br
- Activity (A549): inactive
- EC50 (HeLa): 21 nM

Compound: C[C@@H]1CC(=O)NN=C1c1ccc(Cl)cc1
- fraction unbound at 5 h [5]: 0.13
- fraction unbound at 5 h [6]: 0.19
- remaining at 5 h [7]: 86%
- EC50 (SK-MEL3): 29 nM
- Activity (A549): inactive
- remaining at 5 h [8]: 93%
- Activity (IMR-90): inactive
- remaining at 1 h [9]: 81%
- EC50 (HeLa): 33 nM
- Activity (HCT-116): inactive
- remaining at 1 h, 1 µM [11]: 92%

Compound: C[C@H]1CC(=O)NN=C1c1ccc(N2CCOCC2)c(F)c1
- Activity (A549): inactive
- Activity (IMR-90): inactive
- EC50 (HeLa): > 1000 nM
- Activity (HCT-116): inactive

Compound: CC(=O)Nc1ccc(C2=NNC(=O)C[C@H]2C)cc1C(C)=O
- Activity (A549): inactive
- EC50 (HeLa): 130 nM

Compound: CCN1N=C(c2ccc(N(CC)CC)c([N+](=O)[O-])c2)C(C)CC1=O (racemic)
- Activity (A549): inactive
- Activity (IMR-90): inactive
- EC50 (HeLa): > 1000 nM
- Activity (HCT-116): inactive

Compound: C[C@@H]1CC(=O)NN=C1c1ccc(-n2cnnc2)cc1
- Activity (A549): inactive
- EC50 (HeLa): > 1000 nM

Compound: CCCc1ccc(C2=NNC(=O)C[C@H]2C)cc1
- Activity (A549): inactive
- EC50 (HeLa): 16 nM
